Results published in PMC6839502 (Journal of Alzheimer's Disease, 2019).
Where two headings read alike, the source gives them in different places.

Experiments:
plasma Aβ fragments = test: Plasma Aβ fragments after single and multiple doses; assay type: in vivo, human; conditions: 275 mg, on Day 1
In short: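 Healthy adults, oral QD dosing versus placebo, Part B. Pre-dose blood was drawn on Days 1, 2, 4, 7, 10, and 14. Plasma Aβ1–40 was measured by DELFIA (LLOQ 12.1 pg/mL). Log change from baseline was analysed by mixed-model repeated measures: treatment, time, and their interaction as fixed effects, subject as random effect, and log baseline as covariate. Results were expressed as placebo-adjusted reduction.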

hERG = conditions: in vitro and in vivo preclinical safety and toxicology studies; cited from earlier work
Aβ40 and Aβ42 = conditions: animal studies, subcutaneous administration; cited from earlier work
[1] = assay type: in vivo, human; conditions: for AUCtau / Cmax / CL/F / Cmin / Rac (observed accumulation ratio) / Vz/F / AUCinf: geometric mean (% CV); for t1/2: arithmetic mean±SD
In short: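 Healthy adults (18–55 y) or older subjects (60–85 y) received oral QD doses for 14 days, fasted on Day 1. Plasma was sampled pre-dose and at 0.5, 1, 2, 4, 8, 12, and 24 h, plus 1.5 h (B8271001) or 6 h (B8271004). Day 14 sampling extended to 120 h. Urine was also collected. Samples were analysed by validated HPLC-MS/MS; plasma LLOQ 0.500 or 5.00 ng/mL, urine LLOQ 0.050 ng/mL. Parameters were derived by non-compartmental analysis.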

[2] = 5 mg QD, Day 14, healthy adults
[3] = 15 mg QD, Day 1, healthy adults
[4] = 15 mg QD, Day 7, healthy adults
[5] = 15 mg QD, Day 14, healthy adults
[6] = 50 mg QD, Day 1, healthy adults
[7] = 50 mg QD, Day 1, healthy older subjects
[8] = 50 mg QD, Day 7, healthy adults
[9] = 50 mg QD, Day 14, healthy adults
[10] = 50 mg QD, Day 14, healthy older subjects
[11] = 50 mg or 125 mg QD, healthy older subjects
[12] = 125 mg QD, Day 1, healthy adults
[13] = 125 mg QD, Day 1, healthy older subjects
[14] = 125 mg QD, Day 7, healthy adults
[15] = 125 mg QD, Day 14, healthy adults
[16] = 125 mg QD, Day 14, healthy older subjects
[17] = 275 mg QD, Day 1, healthy adults
[18] = 275 mg QD, Day 7, healthy adults
[19] = 275 mg QD, Day 14, healthy adults
[20] = multiple doses, healthy adults (Part B)
[21] = single 3 mg fasted, healthy adults
[22] = single 12 mg fasted, healthy adults
[23] = single 40 mg fasted, healthy adults
[24] = single 160 mg fasted, healthy adults
[25] = single 200 mg fasted, healthy adults
[26] = single 200 mg fed, healthy adults
[27] = single 400 mg fasted, healthy adults
[28] = single 540 mg fasted, healthy adults

SMILES: C[C@H]1C[C@H]2CSC(N)=N[C@@]2(c2nc(NC(=O)c3ccc(OC(F)F)cn3)cs2)CO1 [PF-06751979]
- Maximum observed placebo-adjusted reduction in plasma Aβ1–40, multiple doses (plasma Aβ fragments): 88.3%
- hERG inhibition (hERG): weak hERG inhibition
- Aβ40 and Aβ42 in the brain and CSF (Aβ40 and Aβ42): robust reductions
- AUCtau ([1]; 5 mg QD, Day 1, healthy adults): 167.7 (18) ng.hr/mL
- Cmax ([1]; 5 mg QD, Day 1, healthy adults): 10.12 (22) ng/mL
- Tmax ([1]; 5 mg QD, Day 1, healthy adults, median (range)): 3.98 (2.03–12.3) h
- AUCtau ([1]; 5 mg QD, Day 7, healthy adults): 395.2 (20) ng.h/mL
- Cmax ([1]; 5 mg QD, Day 7, healthy adults): 20.68 (22) ng/mL
- Tmax ([1]; 5 mg QD, Day 7, healthy adults, median (range)): 6.02 (3.95–8.05) h
- t1/2 [1, 2]: 37.15 ± 5.20 h
- AUCtau [1, 2]: 422.2 (20) ng.hr/mL
- CL/F [1, 2]: 197.1 (20) mL/min
- Cmax [1, 2]: 22.41 (23) ng/mL
- Cmin [1, 2]: 12.55 (22) ng/mL
- Rac (observed accumulation ratio) [1, 2]: 2.52 (12)
- Vz/F [1, 2]: 628.7 (18) L
- Tmax ([1]; 5 mg QD, Day 14, healthy adults, median (range)): 4.01 (3.98–8.02) h
- AUCtau [1, 3]: 478.8 (20) ng.hr/mL
- Cmax [1, 3]: 28.90 (22) ng/mL
- Tmax ([1]; 15 mg QD, Day 1, healthy adults, median (range)): 4.07 (4.00–7.83) h
- AUCtau [1, 4]: 1149 (12) ng.h/mL
- Cmax [1, 4]: 64.34 (12) ng/mL
- Tmax ([1]; 15 mg QD, Day 7, healthy adults, median (range)): 4.02 (2.17–8.03) h
- t1/2 [1, 5]: 30.65 ± 3.19 h
- AUCtau [1, 5]: 1152 (13) ng.hr/mL
- CL/F [1, 5]: 216.9 (12) mL/min
- Cmax [1, 5]: 64.63 (14) ng/mL
- Cmin [1, 5]: 32.75 (14) ng/mL
- Rac (observed accumulation ratio) [1, 5]: 2.41 (14)
- Vz/F [1, 5]: 573.2 (12) L
- Tmax ([1]; 15 mg QD, Day 14, healthy adults, median (range)): 4.05 (4.02–7.87) h
- AUCtau [1, 6]: 1739 (14) ng.hr/mL
- Cmax [1, 6]: 120.6 (17) ng/mL
- Tmax ([1]; 50 mg QD, Day 1, healthy adults, median (range)): 2.99 (1.02–4.07) h
- AUCtau [1, 7]: 1621 (22) ng.hr/mL
- Cmax [1, 7]: 102.9 (25) ng/mL
- Tmax ([1]; 50 mg QD, Day 1, healthy older subjects, median (range)): 4.00 (2.02–7.98) h
- AUCtau [1, 8]: 4181 (20) ng.h/mL
- Cmax [1, 8]: 241.1 (20) ng/mL
- Tmax ([1]; 50 mg QD, Day 7, healthy adults, median (range)): 3.83 (1.43–4.07) h
- t1/2 [1, 9]: 37.36 ± 5.91 h
- AUCtau [1, 9]: 4236 (24) ng.hr/mL
- CL/F [1, 9]: 196.9 (24) mL/min
- Cmax [1, 9]: 245.7 (21) ng/mL
- Cmin [1, 9]: 120.4 (25) ng/mL
- Rac (observed accumulation ratio) [1, 9]: 2.43 (15)
- Vz/F [1, 9]: 629.0 (27) L
- Tmax ([1]; 50 mg QD, Day 14, healthy adults, median (range)): 3.00 (0.88–8.08) h
- t1/2 [1, 10]: 39.95 ± 3.18 h
- AUCtau [1, 10]: 4505 (20) ng.h/mL
- CL/F [1, 10]: 184.9 (20) mL/min
- Cmax [1, 10]: 256.4 (23) ng/mL
- Cmin [1, 10]: 135.8 (18) ng/mL
- Vz/F [1, 10]: 637.4 (23) L
- Tmax ([1]; 50 mg QD, Day 14, healthy older subjects, median (range)): 4.00 (2.00–4.20) h
- Median Tmax [1, 11]: 4 h
- Steady state achieved by [1, 11]: ≤ 7 days
- AUCtau [1, 12]: 6380 (15) ng.hr/mL
- Cmax [1, 12]: 442.7 (20) ng/mL
- Tmax ([1]; 125 mg QD, Day 1, healthy adults, median (range)): 4.00 (2.00–6.03) h
- AUCtau [1, 13]: 5238 (24) ng.hr/mL
- Cmax [1, 13]: 377.1 (30) ng/mL
- Tmax ([1]; 125 mg QD, Day 1, healthy older subjects, median (range)): 4.00 (2.00–4.03) h
- AUCtau [1, 14]: 13810 (16) ng.h/mL
- Cmax [1, 14]: 818.7 (19) ng/mL
- Tmax ([1]; 125 mg QD, Day 7, healthy adults, median (range)): 3.00 (2.00–6.00) h
- t1/2 [1, 15]: 30.73 ± 5.75 h
- AUCtau [1, 15]: 13990 (14) ng.hr/mL
- CL/F [1, 15]: 149.0 (14) mL/min
- Cmax [1, 15]: 837.6 (16) ng/mL
- Cmin [1, 15]: 390.3 (18) ng/mL
- Rac (observed accumulation ratio) [1, 15]: 2.19 (11)
- Vz/F [1, 15]: 390.5 (23) L
- Tmax ([1]; 125 mg QD, Day 14, healthy adults, median (range)): 4.00 (2.00–12.00) h
- t1/2 [1, 16]: 40.76 ± 3.90 h
- AUCtau [1, 16]: 14750 (23) ng.h/mL
- CL/F [1, 16]: 141.4 (23) mL/min
- Cmax [1, 16]: 879.4 (28) ng/mL
- Cmin [1, 16]: 429.9 (23) ng/mL
- Vz/F [1, 16]: 496.1 (30) L
- Tmax ([1]; 125 mg QD, Day 14, healthy older subjects, median (range)): 4.00 (2.00–4.03) h
- AUCtau [1, 17]: 13260 (18) ng.hr/mL
- Cmax [1, 17]: 983.0 (18) ng/mL
- Tmax ([1]; 275 mg QD, Day 1, healthy adults, median (range)): 4.00 (2.00–4.00) h
- AUCtau [1, 18]: 31210 (14) ng.h/mL
- Cmax [1, 18]: 2000 (14) ng/mL
- Tmax ([1]; 275 mg QD, Day 7, healthy adults, median (range)): 2.00 (2.00–4.00) h
- t1/2 [1, 19]: 37.79 ± 7.73 h
- AUCtau [1, 19]: 29470 (12) ng.hr/mL
- CL/F [1, 19]: 155.3 (13) mL/min
- Cmax [1, 19]: 1869 (14) ng/mL
- Cmin [1, 19]: 868.5 (15) ng/mL
- Rac (observed accumulation ratio) [1, 19]: 2.27 (11)
- Vz/F [1, 19]: 498.3 (27) L
- Tmax ([1]; 275 mg QD, Day 14, healthy adults, median (range)): 4.00 (2.00–4.00) h
- Mean of dose recovered unchanged in the urine ([1]; across the dose range studied, multiple doses): 7–10%
- Median Tmax ([1]; fasted state, single doses 3 mg to 540 mg and multiple doses up to 275 mg QD, healthy adults): 3 to 4 h
- Mean t1/2 across doses ([1]; healthy adults): 29 to 39 h
- Observed t1/2 ([1]; healthy older subjects): approximately 40 h
- Plasma accumulation at Day 14 ([1]; healthy older subjects): 2.8 fold
- Accumulation on Day 14 [1, 20]: 2.1- to 2.5 fold
- Steady state achieved by [1, 20]: ≤ 7 days
- t1/2 [1, 21]: 29.30 ± 0.60 h
- AUCinf [1, 21]: 289.7 (8) ng.hr/mL
- CL/F [1, 21]: 172.3 (8) mL/min
- Cmax [1, 21]: 8.4 (14) ng/mL
- Vz/F [1, 21]: 436.8 (6) L
- Tmax ([1]; single 3 mg fasted, healthy adults, median (range)): 4.03 (4.00–8.00) h
- t1/2 [1, 22]: 32.94 ± 4.92 h
- AUCinf [1, 22]: 1142 (25) ng.hr/mL
- CL/F [1, 22]: 175.0 (25) mL/min
- Cmax [1, 22]: 27.4 (36) ng/mL
- Vz/F [1, 22]: 494.8 (20) L
- Tmax ([1]; single 12 mg fasted, healthy adults, median (range)): 4.11 (2.0–12.00) h
- t1/2 [1, 23]: 32.12 ± 3.64 h
- AUCinf [1, 23]: 3121 (25) ng.hr/mL
- CL/F [1, 23]: 213.4 (25) mL/min
- Cmax [1, 23]: 78.7 (30) ng/mL
- Vz/F [1, 23]: 591.4 (26) L
- Tmax ([1]; single 40 mg fasted, healthy adults, median (range)): 4.08 (2.00–8.05) h
- t1/2 [1, 24]: 39.33 ± 8.20 h
- AUCinf [1, 24]: 17050 (18) ng.hr/mL
- CL/F [1, 24]: 156.3 (18) mL/min
- Cmax [1, 24]: 530.8 (41) ng/mL
- Vz/F [1, 24]: 523.2 (25) L
- Tmax ([1]; single 160 mg fasted, healthy adults, median (range)): 3.03 (1.87–4.08) h
- t1/2 [1, 25]: 35.20 ± 8.97 h
- AUCinf [1, 25]: 22850 (17) ng.hr/mL
- CL/F [1, 25]: 145.8 (17) mL/min
- Cmax [1, 25]: 643.2 (19) ng/mL
- Vz/F [1, 25]: 433.7 (18) L
- Tmax ([1]; single 200 mg fasted, healthy adults, median (range)): 4.00 (2.00–6.07) h
- Food effect on plasma exposure (Cmax and AUCinf) ([1]; single 200 mg fed vs fasted): no apparent food effect
- t1/2 [1, 26]: 33.38 ± 6.25 h
- AUCinf [1, 26]: 23260 (15) ng.hr/mL
- CL/F [1, 26]: 143.3 (15) mL/min
- Cmax [1, 26]: 630.2 (9) ng/mL
- Vz/F [1, 26]: 408.1 (16) L
- Tmax ([1]; single 200 mg fed, healthy adults, median (range)): 6.00 (4.00–8.00) h
- Tmax ([1]; single 200 mg in a fed state): 6 h
- t1/2 [1, 27]: 34.70 ± 8.97 h
- AUCinf [1, 27]: 44980 (17) ng.hr/mL
- CL/F [1, 27]: 148.3 (17) mL/min
- Cmax [1, 27]: 1436.0 (10) ng/mL
- Vz/F [1, 27]: 433.0 (19) L
- Tmax ([1]; single 400 mg fasted, healthy adults, median (range)): 3.02 (2.00–4.00) h
- t1/2 [1, 28]: 35.85 ± 8.10 h
- AUCinf [1, 28]: 63420 (9) ng.hr/mL
- CL/F [1, 28]: 142.0 (9) mL/min
- Cmax [1, 28]: 1829.0 (19) ng/mL
- Vz/F [1, 28]: 431.1 (19) L
- Tmax ([1]; single 540 mg fasted, healthy adults, median (range)): 3.01 (2.00–6.02) h
